Experimental data pooled from the literature.
Compare with care: the assays were run in different laboratories.
Target: Calcium/calmodulin-dependent protein kinase type II subunit gamma (CAMK2G, Homo sapiens, UniProt Q13555)

O=C(Nc1c[nH]nc1C(=O)NC1CCNCC1)c1cc(F)cc(F)c1  remaining binding (binding; competition with immobilised ligand; 1 µM): 100%
CN(c1nccc(-c2cnn3ncccc23)n1)C1CC1  remaining binding (binding; 1 µM): 100%
COc1ncc2cc3ccccc3nc2c1C#N  remaining binding (cell-free assay; competition with immobilised ligand; 5 µM): 92%
CN(C)c1ncc(F)c(-c2cnn3ncccc23)n1  remaining binding (binding; 1 µM): 90%
COc1cnc(Nc2cccc(S(N)(=O)=O)c2)nc1N1CCN(c2ccccc2)CC1  remaining binding (binding; competition with immobilised ligand; 1 µM): 94%
CCS(=O)(=O)c1cc2cc(C[C@](O)(CC(C)(C)c3ccc(F)cc3C(N)=O)C(F)(F)F)[nH]c2cn1  remaining binding (cell-free assay; competition with immobilised ligand; 1 µM): 100%
c1cnn2ncc(-c3ccnc(N4CCC45COC5)n3)c2c1  remaining binding (binding; 1 µM): 91%
O=C(c1ccc(Nc2ncc(Cl)c(-c3ccc(Cl)s3)n2)cc1)N1CCC(N2CCCC2)CC1  remaining binding (binding; competition with immobilised ligand; 1 µM): 80%
O=C(N1CCS(=O)(=O)CC1)N1C[C@H](c2ccc(OC(F)(F)F)cc2)C[C@H](c2nc(C3CC3)no2)C1  remaining binding (cell-free assay; competition with immobilised ligand; 1 µM): 100%
Cc1cnc(Nc2ccc(C(=O)N3CCC(N4CCCC4)CC3)cc2)nc1-c1cc2ccccc2s1  remaining binding (binding; competition with immobilised ligand; 1 µM): 74%
CN(C)c1nccc(-c2cnn3ncccc23)n1  remaining binding (binding; 1 µM): 100%
COc1cnc(Nc2cccc(S(N)(=O)=O)c2)nc1N1CCN(c2ccccc2)C(=O)C1  remaining binding (binding; competition with immobilised ligand; 1 µM): 100%
Cc1cc(-n2nc(Cc3cc(F)cc(C(F)(F)F)c3)nc2C)ccc1C(N)=O  remaining binding (cell-free assay; competition with immobilised ligand; 1 µM): 100%
C[C@@H](c1ccc(-n2cnc3c(N)ncnc32)cc1)N1CCc2nn(C)c(Cc3ccccc3)c2C1=O  remaining binding (binding; competition with immobilised ligand; 0.1 µM): 94%
COc1cc(-c2cn(C3CCc4ccccc4N(CC(F)(F)F)C3=O)nn2)ccc1-n1ccc(C)n1 (centres unmarked)  remaining binding (cell-free assay; competition with immobilised ligand; 1 µM): 100%
COc1ccnn2ncc(-c3ccnc(N(C)C)n3)c12  remaining binding (binding; 1 µM): 100%
CS(=O)(=O)NCC[C@H](NC(=O)c1cncc2c1cnn2-c1ccc(F)cc1)c1ccnc(S(C)(=O)=O)c1  remaining binding (cell-free assay; competition with immobilised ligand; 1 µM): 99%
c1cncc(-c2cccc(Nc3nccc(NC4CCCCC4)n3)c2)c1  remaining binding (binding; competition with immobilised ligand; 10 µM): 80%
O=C(c1ccc(Nc2ncc(Cl)c(-c3cc4ccccc4s3)n2)cc1)N1CCC(N2CCCC2)CC1  remaining binding (binding; competition with immobilised ligand; 1 µM): 82%
FC(F)(F)c1ccc2c(c1)nc(-c1cccnc1)n2C1CC1  remaining binding (cell-free assay; competition with immobilised ligand; 1 µM): 100%
